The record followed here is ChEMBL document CHEMBL4385646, “Structural development of 1H-pyrazolo-[3,4-b]pyridine-4-carboxylic acid derivatives as human peroxisome proliferator-activated receptor alpha (PPARα)-selective agonists” (Bioorg Med Chem Lett, 2019).

The subject of experiment [1] is Rattus norvegicus. In words: […] activity in fructose-challenged Sprague-Dawley rat assessed as increase in liver ACOX1 mRNA expression at 10 mg/kg, po administered once daily via gavage for 2 weeks measured after 5 hrs fasting by SYBR green dye-based RT-PCR analysis. Format: functional, organism-based. The method in brief: (§1)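 Male rats were given 25% fructose in drinking water for 3 weeks. They then received 10 mg/kg/day orally in 0.5% methylcellulose (vehicle control) for 2 more weeks while fructose continued. Liver mRNA was measured by real-time RT-PCR, normalized to β2-microglobulin and set as 1 in the vehicle group. Values are means ± S.D.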

Experiment [2] concerns the target T1, Peroxisome proliferator-activated receptor alpha (Homo sapiens) (UniProt Q07869).
T1 sequence (whole entry): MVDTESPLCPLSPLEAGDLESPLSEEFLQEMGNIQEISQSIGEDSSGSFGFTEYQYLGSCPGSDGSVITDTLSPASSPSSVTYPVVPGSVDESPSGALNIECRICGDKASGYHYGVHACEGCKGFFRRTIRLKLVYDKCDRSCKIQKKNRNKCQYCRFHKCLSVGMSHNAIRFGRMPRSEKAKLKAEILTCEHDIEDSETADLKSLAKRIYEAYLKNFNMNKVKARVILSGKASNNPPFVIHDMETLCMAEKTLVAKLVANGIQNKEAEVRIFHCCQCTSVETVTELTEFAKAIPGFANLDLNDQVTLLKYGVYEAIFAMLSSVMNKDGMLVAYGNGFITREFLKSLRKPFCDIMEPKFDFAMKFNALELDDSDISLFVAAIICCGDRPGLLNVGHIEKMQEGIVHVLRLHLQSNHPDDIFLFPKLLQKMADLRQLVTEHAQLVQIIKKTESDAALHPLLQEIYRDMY
In words: Transactivation of human PPARalpha LBD expressed in human HepG2 cells at 10 uM after 24 hrs in presence of PPARalpha antagonist by dual renilla-luciferase reporter gene assay. It is filed as cell-based. The essentials:
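Transfected HepG2 cells (4xUAS-tk-luc plus pBIND-hPPARα) were pretreated 1 h with graded GW6471 before agonist was added at 10 μM final. Reporter luciferase was read after treatment. Percent inhibition was calculated relative to activity without GW6471, taken as 100%.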
In general terms: A reporter such as luciferase makes a cellular process visible.

Experiment [3] concerns Rattus norvegicus. The experiment can be described thus: […] activity in fructose-challenged Sprague-Dawley rat assessed as reduction in serum triglyceride level at 10 mg/kg, po administered once daily via gavage for 2 weeks measured after 5 hrs fasting. It is filed as functional, organism-based. The essentials:
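Male rats had 25% fructose in drinking water for 3 weeks, then oral dosing at 10 mg/kg/day for 2 weeks with fructose continued. The vehicle group got 0.5% methylcellulose. Serum triglyceride was measured after the 2-week treatment.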

Experiment [4] has as its target T2, Peroxisome proliferator-activated receptor delta (Homo sapiens) (UniProt Q03181).
T2 sequence (whole entry): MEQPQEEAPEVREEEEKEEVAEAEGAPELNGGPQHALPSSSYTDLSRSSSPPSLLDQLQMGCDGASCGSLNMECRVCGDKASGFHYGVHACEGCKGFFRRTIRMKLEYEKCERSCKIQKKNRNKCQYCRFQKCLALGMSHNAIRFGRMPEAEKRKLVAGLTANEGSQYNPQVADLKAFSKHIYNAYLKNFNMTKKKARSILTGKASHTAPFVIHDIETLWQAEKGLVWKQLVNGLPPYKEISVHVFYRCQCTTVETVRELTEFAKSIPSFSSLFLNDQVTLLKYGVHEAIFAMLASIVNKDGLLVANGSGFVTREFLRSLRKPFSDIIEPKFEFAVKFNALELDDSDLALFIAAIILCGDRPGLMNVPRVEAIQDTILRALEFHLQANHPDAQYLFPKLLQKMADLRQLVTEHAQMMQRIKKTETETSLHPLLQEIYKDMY
In words: Transactivation of human GAL4-fused PPARdelta expressed in human HepG2 cells after 24 hrs by dual renilla-luciferase reporter gene assay. Format: cell-based. The method in brief: (§2)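 HepG2 cells carried GAL4-fused human PPARγ or PPARδ, or mouse or rat PPARα, plus the 4xUAS-tk-luc reporter. Cells treated across a concentration range for 24 h. Luciferase normalized to Renilla activity and expressed as fold induction over vehicle, set as 1.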

The nature of experiment [5]: Selectivity ratio of EC50 for rat GAL4-fused PPARalpha expressed in human HepG2 cells to EC50 for human GAL4-fused PPARalpha LBD expressed in human HepG2 cells. Format: cell-based.
Experiment [6] deals with Rattus norvegicus. The experiment can be described thus: […] activity in fructose-challenged Sprague-Dawley rat assessed as increase in liver CPT1A mRNA expression at 10 mg/kg, po administered once daily via gavage for 2 weeks measured after 5 hrs fasting by SYBR green dye-based RT-PCR analysis. It is filed as functional, organism-based. The essentials:
as §1

Experiment [7] deals with T1, Peroxisome proliferator-activated receptor alpha (Homo sapiens). In words: Transactivation of human GAL4-fused PPARalpha LBD expressed in human HepG2 cells at 1 uM after 24 hrs by dual renilla-luciferase reporter gene assay relative to fenofibrate. It is filed as cell-based. The method in brief:
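HepG2 cells cotransfected with 4xUAS-tk-luc and pBIND-hPPARα. Cells treated 24 h with compound at 1 μM final; fenofibrate 10 μM served as reference and 0.1% DMSO as vehicle. Read-out by reporter gene luciferase assay.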

Experiment [8] has as its system Rattus norvegicus. The experiment can be described thus: […] activity in fructose-challenged Sprague-Dawley rat assessed as increase in liver SLC25A20 mRNA expression at 10 mg/kg, po administered once daily via gavage for 2 weeks measured after 5 hrs fasting by SYBR green dye-based RT-PCR analysis. It is filed as functional, organism-based. The method in brief: as §1

Experiment [9] deals with Rattus norvegicus. The experiment can be described thus: […] activity in fructose-challenged Sprague-Dawley rat assessed as increase in liver ACADM mRNA expression at 10 mg/kg, po administered once daily via gavage for 2 weeks measured after 5 hrs fasting by SYBR green dye-based RT-PCR analysis. Format: functional, organism-based. The method in brief:
as §1

A short description of experiment [10]: Selectivity ratio of EC50 for mouse GAL4-fused PPARalpha expressed in human HepG2 cells to EC50 for human GAL4-fused PPARalpha LBD expressed in human HepG2 cells. Format: cell-based.
For experiment [11], the target named is T1, Peroxisome proliferator-activated receptor alpha (Homo sapiens). The experiment can be described thus: Transactivation of human PPARalpha in human FLC4 cells assessed as upregulation of PDK4 mRNA expression after 48 hrs by SYBR green dye-based RT-PCR analysis. It is filed as cell-based. The method in brief:
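FLC4 cells treated for 48 h with various concentrations. PDK4 mRNA measured by real-time RT-PCR, normalized to β2-microglobulin and set as 1 in vehicle. Values are means ± S.D.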

Experiment [12] addresses T3, Peroxisome proliferator-activated receptor gamma (Homo sapiens) (UniProt P37231).
T3 sequence (whole entry): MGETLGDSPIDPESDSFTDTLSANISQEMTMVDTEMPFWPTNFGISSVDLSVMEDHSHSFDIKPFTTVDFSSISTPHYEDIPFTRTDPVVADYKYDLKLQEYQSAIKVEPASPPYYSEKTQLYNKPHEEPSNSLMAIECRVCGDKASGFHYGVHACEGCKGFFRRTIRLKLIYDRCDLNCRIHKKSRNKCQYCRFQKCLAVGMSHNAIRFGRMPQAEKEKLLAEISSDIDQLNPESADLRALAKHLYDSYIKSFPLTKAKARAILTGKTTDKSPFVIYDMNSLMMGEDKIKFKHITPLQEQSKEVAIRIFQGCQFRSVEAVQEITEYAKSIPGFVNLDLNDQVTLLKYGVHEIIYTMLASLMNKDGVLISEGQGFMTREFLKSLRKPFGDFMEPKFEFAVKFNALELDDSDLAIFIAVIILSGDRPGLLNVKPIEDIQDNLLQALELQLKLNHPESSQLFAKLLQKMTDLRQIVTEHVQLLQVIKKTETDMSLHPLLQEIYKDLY
The experiment can be described thus: Transactivation of human GAL4-fused PPARgamma expressed in human HepG2 cells at 30 uM after 24 hrs by renilla luciferase reporter gene assay. Format: cell-based. The essentials:
as §2

In experiment [13] the target is Peroxisome proliferator-activated receptor alpha (Homo sapiens) (UniProt Q07869). In words: Displacement of fluormone pan-PPAR green from GST-tagged human PPARalpha ligand binding domain after 3 hrs by TR-FRET assay. For orientation: TR-FRET usually uses a lanthanide donor and a delayed reading to cut background.
Experiment [14] relates to Rattus norvegicus. The experiment can be described thus: […] activity in fructose-challenged Sprague-Dawley rat assessed as increase in liver ACADM mRNA expression at 30 mg/kg, po administered once daily via gavage for 2 weeks measured after 5 hrs fasting by SYBR green dye-based RT-PCR analysis. Format: functional, organism-based. The method in brief: (§3)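 Male rats were given 25% fructose in drinking water for 3 weeks. They then received 30 mg/kg/day orally in 0.5% methylcellulose (vehicle control) for 2 more weeks while fructose continued. Liver mRNA was measured by real-time RT-PCR, normalized to β2-microglobulin and set as 1 in the vehicle group. Values are means ± S.D.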

In experiment [15] the test system is Rattus norvegicus. The experiment can be described thus: […] activity in fructose-challenged Sprague-Dawley rat assessed as increase in liver CPT1A mRNA expression at 30 mg/kg, po administered once daily via gavage for 2 weeks measured after 5 hrs fasting by SYBR green dye-based RT-PCR analysis. It is filed as functional, organism-based. The method in brief: as §3

Experiment [16] relates to Rattus norvegicus. In words: […] activity in fructose-challenged Sprague-Dawley rat assessed as increase in liver SLC25A20 mRNA expression at 30 mg/kg, po administered once daily via gavage for 2 weeks measured after 5 hrs fasting by SYBR green dye-based RT-PCR analysis. It is filed as functional, organism-based. The method in brief: as §3
Experiment [17] concerns Rattus norvegicus. In words: […] activity in fructose-challenged Sprague-Dawley rat assessed as reduction in serum triglyceride level at 30 mg/kg, po administered once daily via gavage for 2 weeks measured after 5 hrs fasting. It is filed as functional, organism-based. The method in brief:
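Male rats had 25% fructose in drinking water for 3 weeks, then oral dosing at 30 mg/kg/day for 2 weeks with fructose continued. The vehicle group got 0.5% methylcellulose. Serum triglyceride was measured after the 2-week treatment.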

For experiment [18], the system named is Rattus norvegicus. The experiment can be described thus: […] activity in fructose-challenged Sprague-Dawley rat assessed as increase in liver ACOX1 mRNA expression at 30 mg/kg, po administered once daily via gavage for 2 weeks measured after 5 hrs fasting by SYBR green dye-based RT-PCR analysis. Format: functional, organism-based. The essentials:
as §3

Active and inactive are the calls of the source. The rule behind the calls is not given here.

Turning to `Cc1cc(C(=O)O)c2c(C(C)C)nn(-c3ccc(Cl)cc3)c2n1`, the outcome (in the experiment with Rattus norvegicus [1]; with Rattus norvegicus [3]; in the experiment with Rattus norvegicus [6]; in the experiment on Rattus norvegicus [8]; in the experiment with Rattus norvegicus [9]; in experiment [12]) was Active. For the same compound, the result in experiment [2] and in experiment [4] was inactive. For the same compound, the Ratio EC50 in experiment [5] and in experiment [10] was 20 throughout. In experiment [7], this compound gave an activation relative to fenofibrate of 187. In experiment [11], the Activity entry was “Dose-dependent effect”. Besides, the inhibition entry in experiment [13] is “Dose-dependent effect”.

`CC(C)OC(=O)C(C)(C)Oc1ccc(C(=O)c2ccc(Cl)cc2)cc1`: the outcome in the experiment on Rattus norvegicus [14], with Rattus norvegicus [15], in the experiment with Rattus norvegicus [16], in the experiment on Rattus norvegicus [17] and in the experiment with Rattus norvegicus [18] was Active.
